Screens as filed in PubChem.
MPTP inh: permeability transition pore inhibition. isolated mouse mitochondria, Ca2+ swelling absorbance, 30 min. inhibition, % at 10 µM. hit rate 1.4% among 360,000. AID 602449;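 active means inhibition of 50% or more, scaled per plate between neutral and stimulator controls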;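 further: 0% = DMSO wells given calcium and 100% = 1 mM EGTA wells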
TAAR1 antagonist: human TAAR1 antagonism | CHO RD-HGA16 TAAR1, Fluo-8 calcium fluorescence, antagonist | inhibition, % at 3 µM | hit rate 1.5% among 360,000 | Q96RJ0 | AID 624466;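 active means inhibition above a per-plate cutoff, the mean inhibition of test compounds on that plate plus 3 SD, cut at about 49% in these data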;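 further: 0% = DMSO plus EC80 beta-PEA response and 100% = DMSO alone without agonist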
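Material: CHO RD-HGA16 cells bearing hTAAR1; compound dosing: one-point dosing, 3 µM nominal final; schedule: dye loading 75 min at 37 °C, then 30 min room temperature; measured by: calcium fluorescence with Fluo-8; control set: vehicle and agonist controls; replication: n of 1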
TAAR1 agonist: agonists of human TAAR1 | Q96RJ0 | CHO RD-HGA16 TAAR1, Fluo-8 calcium fluorescence; vehicle wells 0%, saturating PEA agonist 100% | activation, % at 3 µM | hit rate 0.99% among 360,000;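 active means activation above the mean activation of all test compounds in the run plus 3 SD, cut at about 38% in these data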
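Test system: RD-HGA16 (CHO) cells co-expressing Gα16 and hTAAR1; dosing: one-point dosing at 3 µM (nominal); timing: 17-24 h seeding, 75 min 37 °C dye, 30 min RT; signal: kinetic Fluo-8 calcium fluorescence; read-out basis: % activation relative to PEA EC100 response; controls: DMSO and PEA EC100; replicates: n 1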
GPR7 antag: antagonists of human GPR7 (neuropeptides B/W receptor 1); P48145; GPR7-expressing cells, fluorescence antagonist assay; hit rate 1.1% among 290,000; inhibition, % at 4.4 µM; AID 1861; in the data active means inhibition above about 16%, passing the limit was not always enough;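 further: cells stimulated with the agonist NPW; 0% = agonist with vehicle and 100% = vehicle without agonist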
Target sequence (P48145 whole entry, looked up): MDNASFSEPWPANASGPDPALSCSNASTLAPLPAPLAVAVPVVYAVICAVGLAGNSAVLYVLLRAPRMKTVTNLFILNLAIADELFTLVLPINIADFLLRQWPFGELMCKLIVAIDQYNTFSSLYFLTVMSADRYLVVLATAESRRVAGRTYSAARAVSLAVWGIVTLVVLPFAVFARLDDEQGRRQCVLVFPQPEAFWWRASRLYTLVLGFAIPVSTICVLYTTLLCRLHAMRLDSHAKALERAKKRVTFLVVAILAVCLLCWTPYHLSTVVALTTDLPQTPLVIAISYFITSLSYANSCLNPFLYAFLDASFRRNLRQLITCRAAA
DAGLB inhibitor: blocks human DAGLB lipase activity; AID 504411; Q8NCG7; HEK293T DAGLB membrane lysate, EnzChek fluorogenic substrate; hit rate 0.059% among 340,000; inhibition, % at 5.17 µM; in the data active means inhibition above about 34%;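 further: 0% = enzyme with vehicle and 100% = wells lacking enzyme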
nonsel antag count: counter-screen for TAAR1 antagonists: nonselective antagonists; shares compounds with TAAR1 antagonist; inhibition, % at 3 µM; hit rate 77% among 2,400; counterscreen cell line, calcium fluorescence, antagonist mode; in the data active means inhibition above about 22%;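 further: CHO-Ga16 host cells stimulated with ATP at an EC80 level; 0% = agonist EC80 plus vehicle and 100% = vehicle without agonist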
TAAR1 ant conf: human TAAR1 antagonism, confirmed; TAAR1-expressing cells, fluorescence antagonist read-out; AID 651785; hit rate 40% among 2,400; shares compounds with TAAR1 antagonist; inhibition, % at 3 µM; in the data active means inhibition above about 49%;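 further: CHO-Ga16 host cells challenged with agonist PEA near its EC80; 0% = agonist at EC80 plus vehicle and 100% = vehicle with no agonist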
Ga16 nonsel ag: counter-screen for TAAR1 antagonists: nonselective Ga16 agonists; shares compounds with TAAR1 antagonist; Ga16-expressing cells, calcium fluorescence, agonist counterscreen; activation, % at 3 µM; hit rate 18% among 2,400; AID 651953; in the data active means activation above about 12%;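 further: 0% = vehicle wells and 100% = saturating stimulus response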
TAAR1 ag counter: TAAR1 agonism, antagonist counter-screen | shares compounds with TAAR1 antagonist | hTAAR1 cell line, fluorescence activation, agonist mode | activation, % at 3 µM | hit rate 2% among 2,400 | AID 651955; in the data active means activation above about 37%;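 further: CHO cells stably expressing TAAR1 with calcium dye readout; 0% = DMSO vehicle and 100% = full agonist response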
Active calls of the source: *; · = not tested or not shown. Rows were chosen to be rich in hits. Some 4% of all compounds tested hit in one or more screens of this group.

SMILES | MPTP inh | TAAR1 antagonist | TAAR1 agonist | GPR7 antag | DAGLB inhibitor | nonsel antag count | TAAR1 ant conf | Ga16 nonsel ag | TAAR1 ag counter
COc1ccc(CCNC(=O)c2ccc(-c3cccc([N+](=O)[O-])c3)o2)cc1OC | -2 | 60* | 25 | -5 | -1 | 28* | 46 | 15* | 14
O=C(COc1ccccc1-c1ccccc1)NCCN1C(=O)S/C(=C\c2cccnc2)C1=O | 4 | 70* | 11 | -15 | -1 | 39* | 46 | 12* | 9
O=C1CC(c2ccc(OCCCCCOc3ccc(C4CC(=O)NC4=O)cc3)cc2)C(=O)N1 (centres undefined) | 2 | 64* | 20 | 2 | 4 | 40* | 53* | 14* | 19
Cc1c(NC(=O)CSc2ccc(Cl)cc2)cccc1-c1nc2ncccc2o1 | 2 | 60* | 11 | -12 | -2 | 31* | 46 | 11 | 10
CO/N=C/C(c1ncc(C(F)(F)F)cc1Cl)S(=O)(=O)c1ccccc1 (centres undefined) | 2 | -4 | -1 | 0 | -7 | · | · | · | ·
COc1c(F)c(F)c(C(=O)Nc2cccc(Cl)c2N2CCOCC2)c(F)c1F | 0 | 72* | 23 | -11 | -17 | 17 | 31 | 6 | 19
c1ccc(-c2nc3ccccc3nc2-c2ccc(CN3CCC(c4nc5ccccc5[nH]4)CC3)cc2)cc1 | · | 53* | 17 | · | · | 34* | 45 | 16* | 35
COc1cccc(-c2ccc3c(c2)O[C@@H](CN(C)Cc2cncnc2)[C@@H](C)CN([C@H](C)CO)S3(=O)=O)c1 | -1 | 6 | 5 | · | -1 | · | · | · | ·
CCOc1ccccc1NC(=O)CNC(=O)c1nn(-c2ccc(OC)c(OC)c2)c(=O)c2ccccc12 | 1 | 60* | 17 | -3 | -2 | 30* | 41 | 7 | 14
COc1ccc(/C=C/C(=O)Nc2ccc(OC)nc2)cc1 | 2 | 7 | 5 | 0 | 0 | · | · | · | ·
Cc1cc2nc(-c3ccc(F)cc3)c(CC(C)(C)C)n2c(C)c1Br | 2 | -16 | 3 | · | · | · | · | · | ·
COc1ccc(S(=O)(=O)Nc2cccc(S(=O)(=O)N3CCCCC3)c2)cc1 | -1 | -17 | 3 | · | 2 | · | · | · | ·
CCOC(=O)c1c(NC(=O)C2=COCCO2)sc2c1CCN(C(=O)OC)C2 | -1 | -19 | 1 | · | -2 | · | · | · | ·
C[C@H]1CN(c2ccc(N3CCNC[C@@H]3C)cc2C#N)CCN1Cc1ccccc1 | · | -11 | 11 | · | · | · | · | · | ·
COc1cc(/C=N/NC(=O)c2cc(-c3ccccc3OC(C)C)nc3ccccc23)ccc1O | 0 | 57* | 8 | -13 | -3 | 13 | 42 | 9 | 13
Cc1ccc(OCC(=O)NNc2c3ccccc3nc3ccccc23)cc1 | 35 | 70* | 7 | -17 | 6 | 33* | 49* | 7 | 6
C#CCN(C[C@@H](CC(C)C)NC(=O)OC(C)(C)C)S(=O)(=O)c1ccc(Br)cc1F | -1 | 51* | 2 | · | -6 | 16 | 16 | 3 | 2
COCCn1cnc2c(c1=O)c1nc3ccccc3nc1n2/N=C/c1cccc(OC)c1 | 5 | 53* | 20 | -18 | 2 | 27* | 44 | 7 | 6
CCCCOCCCNC(=O)C[C@@H]1C[C@@]2(C(=O)OC)CCCCC=C2N(Cc2ccco2)C1=O | -2 | 3 | 0 | · | · | · | · | · | ·
C=CC[C@H](CC(=O)N[C@H](CO)Cc1ccccc1)C(=O)N[C@@H](COC(=O)[C@@H](CC=C)CC(=O)OC(C)(C)C)Cc1c[nH]c2ccccc12 | 1 | 63* | 23 | · | 5 | 30* | 37 | 4 | 4
O=C(NCCCc1ccccc1)c1cccc(S(=O)(=O)N2CCOCC2)c1 | 0 | -10 | 2 | · | -2 | · | · | · | ·
COc1ccc(C(C(=O)NCc2ccccc2)n2c(-c3ccccn3)nc3ccccc32)cc1 (centres undefined) | 2 | -8 | 1 | · | · | · | · | · | ·
Fc1cccc(Cl)c1CN1CCN(c2ncc(Cc3ccccc3)cn2)CC1 | · | -29 | 5 | · | · | · | · | · | ·
